In ChEMBL document CHEMBL3425499, “Iridoid glycosides from Barleria lupulina” (J Nat Prod, 2015):
Converted amounts (≈) assume the structure as drawn. The source made the active and inactive calls. The calls are words filed in the database; no cut-off is given here.

Assays:
[1] = Antioxidant activity assessed as DPPH free radical scavenging activity measured as decoloration of a MeOH solution after 10 mins by spectrophotometry; format: physicochemical
Outline: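 Compounds were dissolved in MeOH at various concentrations and mixed with a methanolic DPPH solution. Mixtures were held 10 min in the dark, then remaining DPPH was read as absorbance at 517 nm. Scavenging was calculated against a blank of DPPH plus solvent, taken as 100%.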

MDA-MB-231 = assay: Cytotoxicity against Stat3-activated human MDA-MB-231 cells assessed as growth inhibition at 20 ug/ml after 72 hrs by CyQuant assay; format: functional, cell-based
Outline: (§1)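 Cells were seeded at 1000 per well and grown 24 h. They were then exposed to 20 μg/mL compound for 72 h. Viability was measured by the CyQuant assay following the kit instructions and expressed relative to DMSO-treated control cells.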

U-251 = assay: Cytotoxicity against Stat3-activated human U251MG cells assessed as growth inhibition at 20 ug/ml after 72 hrs by CyQuant assay; format: functional, cell-based; outline: as §1
NIH3T3 = assay: Cytotoxicity against mouse NIH/3T3 cells assessed as growth inhibition at 20 ug/ml after 72 hrs by CyQuant assay

| IC50 [1] | SMILES | inhibition (MDA-MB-231) | inhibition (U-251) | inhibition (NIH3T3) |
| --- | --- | --- | --- | --- |
| 7.63 µg/mL (≈ 43.3 µM) | O=C1O[C@H]([C@@H](O)CO)C(O)=C1O [ASCORBIC ACID] | – | – | – |
| – | C[C@]1(O)CC[C@@H]2C(C(=O)O)=CO[C@@H](O[C@@H]3O[C@H](CO)[C@@H](O)[C@H](O)[C@H]3O)[C@@H]21 | inactive | inactive | inactive |
| – | COC(=O)C1=CO[C@@H](O[C@@H]2O[C@H](CO)[C@@H](O)[C@H](O)[C@H]2O)[C@H]2[C@@H]1[C@H](OC(C)=O)C[C@]2(C)OC(C)=O | inactive | inactive | inactive |
| 110.3 µg/mL (≈ 246 µM) | COC(=O)C1=CO[C@@H](O[C@@H]2O[C@H](CO)[C@@H](O)[C@H](O)[C@H]2O)[C@H]2[C@@H]1[C@H](O)C[C@]2(C)OC(C)=O [BARLERIN] | inactive | inactive | inactive |
| – | CC(=O)O[C@@]1(C)C[C@@H](O)[C@@H]2C(C(=O)O)=CO[C@@H](O[C@@H]3O[C@H](CO)[C@@H](O)[C@H](O)[C@H]3O)[C@@H]21 | inactive | inactive | inactive |
| – | COC(=O)C1=CO[C@@H](O[C@@H]2O[C@H](CO)[C@@H](O)[C@H](O)[C@H]2O)[C@@H]2[C@@](C)(OC(C)=O)CC[C@]12O | inactive | inactive | inactive |
| 97.5 µg/mL (≈ 240 µM) | COC(=O)C1=CO[C@@H](O[C@@H]2O[C@H](CO)[C@@H](O)[C@H](O)[C@H]2O)[C@H]2[C@@H]1[C@H](O)C[C@]2(C)O [SHANZHISIDE METHYL ESTER] | inactive | inactive | inactive |
| – | COc1ccc(/C=C/C(=O)O[C@@H]2C[C@](C)(OC(C)=O)[C@H]3[C@H](O[C@@H]4O[C@H](CO)[C@@H](O)[C@H](O)[C@H]4O)OC=C(C(=O)O)[C@H]32)cc1 | inactive | inactive | inactive |
| – | COC(=O)C1=CO[C@@H](O[C@@H]2O[C@H](COC=O)[C@@H](O)[C@H](O)[C@H]2O)[C@H]2[C@@H]1[C@H](OC(C)=O)C[C@]2(C)OC(C)=O | inactive | inactive | inactive |
| 286.4 µg/mL (≈ 639 µM) | COC(=O)C1=CO[C@@H](O[C@@H]2O[C@H](CO)[C@@H](O)[C@H](O)[C@H]2O)[C@H]2[C@@H]1[C@H](OC(C)=O)C[C@]2(C)O | inactive | inactive | inactive |
| – | C[C@]1(O)C[C@@H](OC=O)[C@@H]2C(C(=O)O)=CO[C@@H](O[C@@H]3O[C@H](CO)[C@@H](O)[C@H](O)[C@H]3O)[C@@H]21 | inactive | inactive | inactive |
| – | COC(=O)C1=CO[C@@H](O[C@@H]2O[C@H](COC=O)[C@@H](O)[C@H](O)[C@H]2O)[C@H]2[C@@H]1[C@H](O)C[C@]2(C)OC(C)=O | inactive | inactive | inactive |
| – | COc1ccc(/C=C\C(=O)O[C@@H]2C[C@](C)(OC(C)=O)[C@H]3[C@H](O[C@@H]4O[C@H](CO)[C@@H](O)[C@H](O)[C@H]4O)OC=C(C(=O)O)[C@H]32)cc1 | inactive | inactive | inactive |
| – | C[C@]1(O)C[C@@H](O)[C@@H]2C(C(=O)O)=CO[C@@H](O[C@@H]3O[C@H](COC=O)[C@@H](O)[C@H](O)[C@H]3O)[C@@H]21 | inactive | inactive | inactive |
| 78.6 µg/mL (≈ 200 µM) | C[C@]1(O)C[C@@H](O)[C@@H]2C(C(=O)O)=CO[C@@H](O[C@@H]3O[C@H](CO)[C@@H](O)[C@H](O)[C@H]3O)[C@@H]21 [SHANZHISIDE] | inactive | inactive | inactive |
| 486.5 µg/mL (≈ 818 µM) | COC(=O)C1=CO[C@@H](O[C@@H]2O[C@H](CO)[C@@H](O)[C@H](O)[C@H]2O)[C@H]2[C@@H]1[C@H](OC(=O)/C=C/c1ccc(O)cc1)C[C@]2(C)OC(C)=O | – | – | – |

| SMILES | IC50 [1] | inhibition (MDA-MB-231) | inhibition (U-251) | inhibition (NIH3T3) |
| --- | --- | --- | --- | --- |
| O=c1c(O)c(-c2ccc(O)c(O)c2)oc2cc(O)cc(O)c12 [QUERCETIN] | 9.52 µg/mL (≈ 31.5 µM) | – | – | – |
| O=C(O)c1cc(O)c(O)c(O)c1 [GALLIC ACID] | 2.79 µg/mL (≈ 16.4 µM) | – | – | – |
